Data: ChEMBL document CHEMBL1649516, “Pyrazolopyrimidinediones are selective agents for Helicobacter pylori that suppress growth through inhibition of glutamate racemase (MurI)” (2009)
Values after ≈ are worked out from the molar mass of the structure shown. Active and inactive are the calls of the source. No cut-off for these calls is given here.

Tests used:
[1] = tested on: Helicobacter pylori; test: Antibacterial activity against Helicobacter pylori SS1 by CLSI M100-S13 method; type: functional
Outline: (§1)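 MICs for H. pylori, C. coli and C. jejuni were determined by a previously described susceptibility method. Compounds were in DMSO at 2% final, and 2% DMSO served as the control.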

[2] = tested on: Escherichia coli; test: Antibacterial activity against Escherichia coli by CLSI M100-S13 method; type: functional
Outline: (§2)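 Broth MICs were run per CLSI guidelines. Compounds were dissolved in DMSO at 2% final concentration, and 2% DMSO alone served as the control.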

[3] = target: T1, Glutamate racemase (Helicobacter pylori (strain ATCC 700392 / 26695) (Campylobacterpylori)) (UniProt P56068); test: Inhibition of MurI in flaA mutant Helicobacter pylori Hp80.2 overexpressing MurI gene assessed as microbial growth inhibition by CLSI M100-S13 method
T1 sequence (whole entry): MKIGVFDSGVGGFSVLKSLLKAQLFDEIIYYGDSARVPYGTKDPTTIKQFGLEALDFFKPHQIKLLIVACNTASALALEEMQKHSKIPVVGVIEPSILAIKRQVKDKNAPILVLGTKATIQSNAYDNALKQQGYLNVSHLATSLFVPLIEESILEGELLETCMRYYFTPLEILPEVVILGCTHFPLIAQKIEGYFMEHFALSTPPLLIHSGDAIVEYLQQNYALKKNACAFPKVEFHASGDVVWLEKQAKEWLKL
Outline: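 MIC against H. pylori Hp80.2, a strain built in the wild-type ARHp80 background by replacing flaA with a murI expression construct (pSM116) so that flaA-promoter-driven MurI is overexpressed, confirmed by PCR, sequencing and Western blot. The comparison strain is isogenic Hp80.1, which carries the empty construct. Compounds were dissolved in DMSO, 2% final, with 2% DMSO as control.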

[4] = tested on: Staphylococcus aureus; test: Antibacterial activity against Staphylococcus aureus by CLSI M100-S13 method; type: functional; outline: as §2
[5] = tested on: Helicobacter pylori; test: Antibacterial activity against HefC-deficient Helicobacter pylori ARHp80 by CLSI M100-S13 method; type: functional; outline: as §1
[6] = tested on: Helicobacter pylori; test: Antibacterial activity against Helicobacter pylori ARHp80 by CLSI M100-S13 method; type: functional; outline: as §1
[7] = tested on: Helicobacter pylori; test: Induction of morphological changes in Helicobacter pylori by phase contrast microscopy; type: functional, organism-based
Outline: (§3)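 H. pylori was grown at 37°C in brucella broth with 5% fetal calf serum under microaerophilic gas (5% O2, 10% CO2, 85% N2), then examined for cell shape by phase-contrast microscopy.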

[8] = tested on: Bacteroides thetaiotaomicron; test: Antibacterial activity against Bacteroides thetaiotaomicron clinical isolate by CLSI M100-S13 method; type: functional
Outline: (§4)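 Anaerobic MICs run by CLSI broth microdilution guidelines for Bacteroides fragilis. Compounds were dissolved in DMSO at 2% final in all wells, and 2% DMSO served as the solvent control.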

[9] = tested on: Bacteroides fragilis; test: Antibacterial activity against Bacteroides fragilis ATCC 25285 by CLSI M11-S13 broth microdilution method; type: functional; outline: as §4
[10] = tested on: Lactobacillus jensenii; test: Antibacterial activity against Lactobacillus jensenii clinical isolate by CLSI M100-S13 method; type: functional
[11] = tested on: Prevotella melaninogenica; test: Antibacterial activity against Prevotella melaninogenica clinical isolate by CLSI M100-S13 method; type: functional; outline: as §4
[12] = tested on: Clostridioides difficile; test: Antibacterial activity against Clostridium difficile clinical isolate by CLSI M100-S13 method; type: functional; outline: as §4
[13] = target: T1, Glutamate racemase (Helicobacter pylori (strain ATCC 700392 / 26695) (Campylobacterpylori)); test: Inhibition of MurI in Helicobacter pylori assessed as morphological change at 2 times MIC by phase contrast microscopy; outline: as §3
[14] = tested on: Campylobacter jejuni; test: Antibacterial activity against Campylobacter jejuni ATCC 33560 by CLSI M100-S13 method; type: functional; outline: as §1
[15] = tested on: Fusobacterium necrophorum; test: Antibacterial activity against Fusobacterium necrophorum clinical isolate by CLSI M100-S13 method; type: functional; outline: as §4
[16] = tested on: Fusobacterium mortiferum; test: Antibacterial activity against Fusobacterium mortiferum clinical isolate by CLSI M100-S13 method; type: functional; outline: as §4
[17] = tested on: Campylobacter coli; test: Antibacterial activity against Campylobacter coli ATCC 33559 by CLSI M100-S13 method; type: functional; outline: as §1
[18] = tested on: Haemophilus influenzae; test: Antibacterial activity against Haemophilus influenzae ATCC 51907 by CLSI M100-S13 method; type: functional; outline: as §2
[19] = tested on: Enterococcus faecium; test: Antibacterial activity against Enterococcus faecium ATCC 19434 by CLSI M100-S13 method; type: functional; outline: as §2
[20] = tested on: Moraxella catarrhalis; test: Antibacterial activity against Moraxella catarrhalis ATCC 43617 by CLSI M100-S13 method; type: functional; outline: as §2
[21] = tested on: Streptococcus pneumoniae; test: Antibacterial activity against Streptococcus pneumoniae NCTC 7466 by CLSI M100-S13 method; type: functional; conditions: NCTC7466; outline: as §2

Row | Compound | MIC [1] | MIC [2] | MIC [3] | MIC [4] | MIC [5] | MIC [6] | MIC [18] | MIC [19] | MIC [20] | MIC [21] | other results
1 | C#CCn1c(=O)c2c(-c3cc(C#N)cn3C)n(Cc3cc(C#N)nc4ccc(Cl)cc34)nc2n(CC2CC2)c1=O | 2 µg/mL (≈ 3.64 µM) | > 64 µg/mL | > 64 µg/mL | > 64 µg/mL | 0.5 µg/mL (≈ 0.911 µM) | 1 µg/mL (≈ 1.82 µM) |  |  |  |  | 
2 | CN(C)[C@@H]1C(O)=C(C(N)=O)C(=O)[C@@]2(O)C(O)=C3C(=O)c4c(O)cccc4[C@@](C)(O)[C@H]3C[C@@H]12 [TETRACYCLINE] | 0.25 µg/mL (≈ 0.563 µM) |  | 0.13 µg/mL (≈ 0.293 µM) |  | 0.015 µg/mL (≈ 0.0338 µM) | 0.13 µg/mL (≈ 0.293 µM) |  |  |  |  | Activity [7]: Active
3 | Cn1cc(C#N)cc1-c1c2c(=O)n(C)c(=O)n(CC3CC3)c2nn1Cc1ccnc2ccc(Cl)cc12 | 1 µg/mL (≈ 2 µM) | > 64 µg/mL | 4 µg/mL (≈ 8 µM) | > 64 µg/mL | 0.25 µg/mL (≈ 0.5 µM) | 0.5 µg/mL (≈ 1 µM) |  |  |  |  | MIC [8]: > 64 µg/mL; MIC [9]: > 64 µg/mL; MIC [10]: > 64 µg/mL; MIC [11]: > 64 µg/mL; MIC [12]: > 64 µg/mL; Activity [13]: Non-toxic; MIC [14]: > 64 µg/mL; MIC [15]: > 64 µg/mL; MIC [16]: > 64 µg/mL; MIC [17]: > 64 µg/mL
4 | Cn1cc([S+](C)[O-])cc1-c1c2c(=O)n(C)c(=O)n(CC3CC3)c2nn1Cc1ccnc2ccc(Cl)cc12 (configuration not stated) | 16 µg/mL (≈ 29.8 µM) | > 64 µg/mL | 16 µg/mL (≈ 29.8 µM) | > 64 µg/mL | 0.25 µg/mL (≈ 0.466 µM) | 8 µg/mL (≈ 14.9 µM) | > 64 µg/mL | > 64 µg/mL | > 64 µg/mL | > 64 µg/mL | 
5 | CC(C)Cn1c(=O)n(C)c(=O)c2c(-c3ccncc3)n(Cc3cccc4ccccc34)nc21 | 4 µg/mL (≈ 9.1 µM) | > 64 µg/mL | 8 µg/mL (≈ 18.2 µM) | > 64 µg/mL | 1 µg/mL (≈ 2.28 µM) | 4 µg/mL (≈ 9.1 µM) | > 64 µg/mL | > 64 µg/mL | > 64 µg/mL | > 64 µg/mL | 
6 | C#CCn1c(=O)c2c(-c3cncn3C)n(Cc3ccnc4ccc(Cl)cc34)nc2n(CC2CC2)c1=O | 2 µg/mL (≈ 4 µM) | > 64 µg/mL | 8 µg/mL (≈ 16 µM) | > 64 µg/mL | 0.25 µg/mL (≈ 0.5 µM) | 1 µg/mL (≈ 2 µM) |  |  |  |  | 
7 | CONC(=O)c1cc(-c2c3c(=O)n(C)c(=O)n(CC4CC4)c3nn2Cc2c[nH]c3ccc(C)cc23)n(C)c1 | 16 µg/mL (≈ 31 µM) | > 64 µg/mL |  | > 64 µg/mL | 0.25 µg/mL (≈ 0.485 µM) | 16 µg/mL (≈ 31 µM) | > 32 µg/mL | > 32 µg/mL | > 32 µg/mL | > 32 µg/mL | 
